Published values pooled from the literature.
Each line is one published result; the experiments were not run side by side.
Effect on: cell growth or viability

For `COc1ccc2c(Cc3ccccc3F)c3n(c(=O)c2c1OC)CCc1cc2c(cc1-3)OCO2`, the IC50 was 26.1 µM (L929; CCK-8; 24 h).
`Fc1ccc(NCc2ccc(Oc3ccccn3)cc2)cc1` has a CC50 of over 300 µM (Vero; MTT; 72 h).
For `COC(=O)c1[nH]cc(-c2c[nH]c3ccc(Cl)cc23)c1-c1c[nH]c2ccc(Cl)cc12`, the CC50 was over 10 µM (RAW264.7; resazurin; 72 h).
For `C=C1CC[C@H]2C(C)=CC[C@H]3C(=C)C(=O)O[C@@H]3[C@@H]12`, the CC50 was 7.3 µM (CHO-K1; MTT; 72 h).
With `CCNc1nc(Nc2ccc(F)c(Cl)c2)c2ccccc2n1` the viability was 52.9% (Vero; MTT; 125 µg/mL).
For `NC(=O)c1ncn([C@@H]2O[C@H](CO)[C@@H](O)[C@H]2O)n1`, the CC50 was over 100 µM (BHK-21; WST-1; 72 h).
For `O=S(=O)(NNc1nnc(Cl)c2ccccc12)c1ccc(F)cc1`, the viability was 4.75% (Vero; MTT; 500 µg/mL).
For `Cn1cnc2c1c(=O)n(CC(=O)Nc1c(Cl)cccc1Cl)c(=O)n2C`, the viability was 99.8% (Vero; MTT; 62.5 µg/mL).
The CC50 of `C=C1CC[C@@H](O)[C@]2(C)CC[C@H]3C(=C)C(=O)O[C@@H]3[C@@H]12` is reported as 31.3 µM (CHO-K1; MTT; 72 h).
